A selection: hits, their analogues and other compounds. The true share with any hit is near 2.2%.
HNF4A DNA FP: change in binding of human HNF4 alpha to DNA. 0.3% of 360,000 active. HNF4a-FITC DNA binding, fluorescence polarization, 1 h. AID 1224865. activity change, % at 10 µM. P41235; in the data active = activity change above about 30%, passing the limit was not always enough
Granule exo inh: lytic granule exocytosis inhibition. AID 651702. 0.66% of 360,000 active. inhibition, % at 10 µM. TALL-104 LAMP-1 surface exposure, flow cytometry; cells stimulated with thapsigargin and PMA;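 active = inhibition above about 55%, limit read from the data; inconclusive = no clear call, values can overlap the other calls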
CSN deneddyl inh: inhibitors of human CSN-mediated cullin deneddylation | Purified CSN, SCF-Nedd8-OG deneddylation, fluorescence polarization | 0.38% of 360,000 active | AID 651999 | inhibition, % at 12.5 µM;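 active = pattern-corrected inhibition above about 35%, with an unprinted fluorescence ratio check between 0.5 and 1.5, limit read from the data, passing the limit was not always enough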;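 also: 0% = enzyme with substrate and 100% = substrate without enzyme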
Target sequence (Q92905 whole entry, looked up, one chain of several): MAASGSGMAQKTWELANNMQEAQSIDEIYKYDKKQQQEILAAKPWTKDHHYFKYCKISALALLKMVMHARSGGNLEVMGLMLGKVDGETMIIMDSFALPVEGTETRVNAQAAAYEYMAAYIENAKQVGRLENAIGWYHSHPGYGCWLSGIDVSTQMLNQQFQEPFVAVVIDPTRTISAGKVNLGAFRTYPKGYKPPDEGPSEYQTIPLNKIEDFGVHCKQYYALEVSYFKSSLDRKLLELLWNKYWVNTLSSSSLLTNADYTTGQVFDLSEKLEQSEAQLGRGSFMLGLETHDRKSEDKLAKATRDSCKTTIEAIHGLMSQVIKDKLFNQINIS
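Material: purified human Csn5 enzyme expressed in HEK293T cells / Medium: Tris buffer pH 7.5, NaCl, DTT, Tween-20, trehalose, ovalbumin / Compound dosing: 12.5 µM single point / Schedule: 90 min incubation of compound, enzyme and substrate at room temperature / Signal: fluorescence polarization of the substrate / Control set: no-enzyme wells high, enzyme-with-substrate wells low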
Myeloid diff 2: compounds promoting myeloid differentiation. 1% of 360,000 active. AID 624256. calls only at 10 µM. ER-HoxA9 myeloid progenitors, lysozyme-GFP differentiation, flow cytometry;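 active = normalized GFP-positive differentiation at or above the plate's own cutoff, the solvent-only control mean plus 3 SD; inconclusive = no clear call, values can overlap the other calls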;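 also: cells exposed to compound for four days before flow analysis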
Exocytosis CP01: blocks lytic granule exocytosis; shares compounds with Granule exo inh; TALL-104 cells, LAMP-1 externalization, flow cytometry; stimulated with PMA plus thapsigargin; inhibition, % at 10 µM; 11% of 1,500 active; AID 651954; in the data active = inhibition above about 60%;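 also: 0% = stimulated vehicle wells and 100% = unstimulated wells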
* marks the source's active call; other numbers are inactive results; i = inactive; ? = inconclusive; / = no result shown; ! = a repeat was not active.

SMILES	HNF4A DNA FP	Granule exo inh	CSN deneddyl inh	Myeloid diff 2	Exocytosis CP01
CCc1ccc(NC(=O)CSc2nc3ccccc3c(=O)n2CCCC(=O)NCCCN2CCOCC2)cc1	4	63*	-6	i	15
O=C(Nc1ccccc1-c1nnc(SCc2ccccc2)o1)c1ccccc1	-4	67*	-2	i	-10
COc1ccccc1N1C(=O)c2ccccc2NC1c1ccncc1 (centres undefined)	-1	-2	0	i	/
COc1ccc(C(=O)OC(C)C(=O)NC(C)CCc2ccccc2)c(OC)c1 (centres undefined)	0	58*	-3	i	-12
CCOc1cc(CNCc2ccccc2)ccc1OCc1ccc(Cl)cc1	2	90*	0	i	22
O=C(CCCc1ccccc1)Nc1cccc([N+](=O)[O-])c1	0	57*	3	i	-13
COc1ccccc1/C=C/CN1CCCC(CO)(CCc2ccccc2)C1 (centres undefined)	1	58*	4	i	-5
Nc1ccc(-n2nc3ccccc3n2)cc1	0	-6	8	i	/
O=C1/C(=C/c2cccnc2)SC(=S)N1c1ccccc1	0	-5	-2	i	/
Cc1ccsc1CN(C)CC(=O)Nc1ccc([N+](=O)[O-])cc1Cl	-3	99*	3	i	19
CCCOc1ccc(-c2nc(N3CCN(C)CC3)c3ccccc3n2)cc1	-2	53	-5	i	/
c1ccc(-c2ccccc2-c2nc(-c3cccnc3)no2)cc1	-1	93*	-1	i	18
CN(C)CCn1c(=N)n(CC(O)c2ccc(Cl)c(Cl)c2)c2ccccc21 (centres undefined)	2	85*	-5	i	-13
Cc1cn([C@H]2C[C@H](O)[C@@H](CCC(=O)NCCN3CCCCC3)O2)c(=O)[nH]c1=O	-1	-1	-4	i	/
NS(=O)(=O)c1ccc(N/C=C\C(=O)c2ccc(F)cc2)cc1	1	0	-1	i	/
COc1ccc(C2=Nn3c([n+](C)c4ccccc43)SC2)cc1	0	2	1	?	/
COc1ccc(OC)c(-c2csc(NC(=O)c3ccc(F)cc3)n2)c1	1	80*	3	i	-4
CN1CCN(Cc2nc3ccccc3c(=O)n2Cc2nc(-c3ccc([N+](=O)[O-])cc3)cs2)CC1	0	75*	6	i	97*
O=C(Nc1ccc(Cl)c(S(=O)(=O)N2CCOCC2)c1)c1ccc(Cl)nc1	0	-1	5	i	/
CCCSc1ncnc2[nH]ncc12	3	8	0	i	/
COC(=O)[C@@]1(Cc2ccc(F)cc2)[C@H]2c3cc(C(=O)N(C)C)n(CCN4CCOCC4)c3C[C@H]2CN1C(=O)c1ccccc1	9	3	0	i	/
Cc1ccc(-c2csc(NC(=O)Cc3ccc(F)cc3)n2)o1	6	75*	5	i	-13
COc1ccc(-c2ccc(N3C(c4ccsc4)=Cc4ccc(F)cc4C3c3c[nH]c4ccccc34)cc2)cc1 (centres undefined)	0	2	3	i	/
CCCCN(C)c1c(C)nc2ccc(C(=O)NCc3ccc4c(c3)OCO4)cn12	-2	60*	2	i	-12
N#Cc1ccccc1S(=O)(=O)N1CCN(C(=O)c2cc3c(s2)CCC3)CC1	-8	-1	4	i	/
SMILES	HNF4A DNA FP	Granule exo inh	CSN deneddyl inh	Myeloid diff 2	Exocytosis CP01
c1ccc(C2=NN(c3ccccc3)CC2)cc1	-1	-3	7	i	/
CCCOc1ccc(-c2nc(N3CCN(CC)CC3)c3ccccc3n2)cc1	0	82*	2	i	-10
COc1ccc(OC)c(Nc2cc3ccccc3c(=O)[nH]2)c1	7	-12	26	i	/
O=C(COC(=O)c1cc([N+](=O)[O-])ccc1N1CCOCC1)Nc1c(Cl)cccc1C(F)(F)F	0	-4	3	i	/
COc1ccc(C2(c3ccc(OC)cc3)NC(=O)N(CC(=O)N(C)C)C2=O)cc1	-3	2	6	i	/
CCOC(=O)C1CCN(C(=O)COc2ccc([N+](=O)[O-])cc2)CC1	-3	3	-8	i	/
O=C(Nc1cc(C(F)(F)F)ccc1Cl)C(Sc1ccccn1)c1ccccc1 (centres undefined)	0	104*	-3	i	-14
CC(Sc1nc2cc([N+](=O)[O-])ccc2n1-c1ccc(F)cc1)C(=O)NCc1ccc2c(c1)OCO2 (centres undefined)	5	88*	1	i	-5
Cc1ccnc(NS(=O)(=O)c2ccc(NC(=O)Cc3ccc(Cl)cc3)cc2)n1	2	-2	1	/	/
CCOc1cccc2sc(N(CCN(C)C)C(=O)c3cc4ccccc4cc3OC)nc12	7	59*	-2	?	15
CC(=O)Nc1c2c(nn1-c1cccc(Cl)c1)CS(=O)(=O)C2	-1	-3	4	i	/
c1ccc(C[C@H]2CN=C(Nc3ccccc3)N2CC2CCCCCC2)cc1	-4	-16	-5	i	/
C(=Cc1c[nH]c2ccccc12)c1nccc2ccccc12	31	1	15	i	/
O=C(COc1ccc2cc(-c3ccccc3)c(=O)oc2c1)NCC1CCC(C(=O)O)CC1 (centres undefined)	0	-1	-1	i	/
Cc1coc2c1c(C)cc1oc(=O)c(Cc3ccccc3)c(C)c12	-5	63*	8	i	-11
CCc1nc2ccc(C(=O)N3CCN(C(=O)c4ccco4)CC3)cn2c1N(CC)CCOC	-1	-8	1	i	/
Cc1cc2nc(-c3ccco3)c(Cc3cccc(Cl)c3)n2c(C)c1Br	6	73*	36*	i	2
Cn1cc(C(=O)c2ccc(Cl)cc2Cl)cc1C(=O)O	2	0	-2	i	/
COc1ccc(CCN2C(=O)c3ccccc3NC2c2cc(Cl)c(O)c(OC)c2)cc1 (centres undefined)	2	77*	-5	?	-3
CCCOc1ccccc1NC(=O)/C=C/C(N)=O	0	66*	-2	i	0
COC(C/C=C/[C@@H](O)[C@H](C)OCc1ccccc1)OC	0	7	-1	i	/
O=C1Nc2ccccc2Oc2cc([N+](=O)[O-])ccc21	-3	12	1	i	/
COc1ccc(-c2cc(C(=O)NCc3ccc(Cl)cc3)no2)cc1OC	-2	-3	1	i	/
Cc1ccc(-c2[nH]c(-c3ccccc3)nc2SCC(=O)NCC2CCCO2)cc1 (centres undefined)	4	3	-1	i	/
Cc1cc(C)cc(NC(=O)NCC2CCN(Cc3cc(C)ccc3C)CC2)c1	-3	46	5	i	/
